Test results taken from publication PMC6345172 (Cancer letters, 2018).

Columns and labels:
MKN45 cells = assay: MTT cell proliferation assay, MKN45; type: cell-based; details: Homo sapiens, MKN-45, 72 h, read-out: IC50 on MKN45 cells
In short: (§1)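 Cells seeded overnight in 96-well plates, then exposed to a range of test compound concentrations for 72 h. MTT added for 2 h, medium removed, formazan dissolved in DMSO, and OD570 read. Viability normalized to untreated cells from the same experiment. IC50 calculated from concentration–response data. MTT run in triplicate; means ± SEM of three experiments.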

AGS cells = assay: MTT cell proliferation assay, AGS; type: cell-based; details: Homo sapiens, 72 h, read-out: IC50 on AGS cells
In short: as §1

IC50 (MKN45 cells): 13.7 ± 0.8 µM
IC50 (AGS cells): 27.8 ± 1.1 µM
SMILES: COc1ccc(CCCOC(Cn2ccnc2)c2ccc(OC)cc2)cc1 (centres unmarked) [SKF96365]
